# Data taken from ChEMBL document CHEMBL1145431, “Improved anti-osteoporosis potency and reduced endometrial membrane hyperplasia during hormone replacement therapy with estrogen-RGD peptide conjugates” (2007).
# Where a SMILES comes first, the peptide text is derived from it. The star is where a group is joined. X1 = C[C@]12CC[C@@H]3c4ccc(OCC(=O)*)cc4CC[C@H]3[C@@H]1CCC2O
# What was measured:
# Mus musculus [1] = assay: Effect on mineral content in ovariectomized mouse at 0.1103 mmol/kg, ip once daily for 4 weeks; type: functional
# In short: (§1)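 Female Kuiming mice (7 weeks, 30.7 ± 3.1 g) ovariectomized, sham group abdominorotomy. From day 5, i.p. once daily for 4 weeks at 110.3 × 10-3 mmol/kg in 0.5% CMC. Left femur cleaned, length measured, defatted in chloroform-methanol (2:1, 2 × 3 h), dried 120 °C 6 h for dry weight, ashed 800 °C 8 h. Mineral content = ash/dry weight. Ash dissolved in 6 N HCl and diluted. Ca by o-methylphenolphthalein complexone, P by molybdenum blue. Lungs and livers weighed directly.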
# Mus musculus [2] = assay: Effect on serum phosphorus level in ovariectomized mouse at 0.1103 mmol/kg, ip once daily for 4 weeks; type: functional
# In short: (§2)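 OVX Kuiming mice dosed i.p. daily for 4 weeks in 0.5% CMC. Blood taken retro-orbitally on the day after the last dose, stood 30 min, spun at 3000 g for 20 min, serum stored at -20 °C. Calcium by o-methylphenolphthalein complexone, phosphorus by molybdenum blue, ALP by activity with disodium phenylphosphate substrate.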
# Mus musculus [3] = assay: Effect on spleen weight in mouse at 0.1103 mmol/kg, po; type: functional
# In short: (§3)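 Female Kuiming mice (7 weeks old, 30.7 ± 3.1 g) under abdominal OVX, sham group abdominorotomy only. From day 5 after surgery, dosed orally once daily for 4 weeks at 110.3 × 10-3 mmol/kg in 0.5% CMC (0.2 mL), vehicle group CMC alone. Blood drawn retro-orbitally, then left femur and organs removed under pentobarbital (40.0 mg/kg, i.p.).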
# Mus musculus [4] = assay: Effect on lung weight in mouse at 0.011 mmol/kg, ip; type: functional
# In short: (§4)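 Dose-response in OVX Kuiming mice, i.p. daily for 4 weeks in 0.5% CMC at 11.03, 55.15 or 110.3 × 10-3 mmol/kg. Left femur: length, then defatting, drying at 120 °C for 6 h (dry weight), ashing at 800 °C for 8 h. Ash/dry ratio gives mineral content. Ash Ca and P measured colorimetrically. Liver, lung and spleen weighed directly. n = 12, ANOVA.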
# Mus musculus [5] = assay: Effect on serum phosphorous level in mouse at 0.011 mmol/kg, ip; type: functional; conditions: in the assay text read “0.11 mmol/kg” for “0.011 mmol/kg”
# In short: (§5)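 Dose-response in OVX Kuiming mice, i.p. daily for 4 weeks in 0.5% CMC at 11.03, 55.15 or 110.3 × 10-3 mmol/kg. Serum from retro-orbital blood (3000 g, 20 min). Calcium by o-methylphenolphthalein complexone, phosphorus by molybdenum blue, ALP by activity on disodium phenylphosphate. n = 12, ANOVA.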
# Mus musculus [6] = assay: Effect on femur ash weight in mouse at 0.1103 mmol/kg, po; type: functional; in short: as §3
# Mus musculus [7] = assay: Effect on uterus weight in mouse at 0.011 mmol/kg, ip; type: functional
# In short: (§6)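 Dose study in abdominally ovariectomized female Kuiming mice (30.7 ± 3.1 g). Daily i.p. dosing in aqueous 0.5% CMC from day 5 after surgery for 4 weeks, at 110.3, 55.15 or 11.03 × 10-3 mmol/kg. Liver, lung, spleen and uterus were removed after pentobarbital euthanasia and weighed. n = 12, ANOVA, p < 0.05.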
# Mus musculus [8] = assay: Effect on femur length in recipient mouse at 0.011 mmol/kg, ip; type: functional; in short: as §4
# Mus musculus [9] = assay: Effect on phosphorus level in ovariectomized mouse at 0.1103 mmol/kg, ip once daily for 4 weeks; type: functional; in short: as §1
# Mus musculus [10] = assay: Effect on lung weight in mouse at 0.1103 mmol/kg, po; type: functional; in short: as §3
# Mus musculus [11] = assay: Effect on uterus weight in mouse at 0.055 mmol/kg, ip; type: functional; in short: as §6
# Mus musculus [12] = assay: Effect on femur ash weight in recipient mouse at 0.055 mmol/kg, ip; type: functional; in short: as §4
# Mus musculus [13] = assay: Effect on serum ALP level in mouse at 0.1103 mmol/kg, po; type: functional
# In short: (§7)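 Oral OVX Kuiming mouse model, dosed daily for 4 weeks at 110.3 × 10-3 mmol/kg in 0.5% CMC. Retro-orbital blood stood 30 min at room temperature and was spun at 3000 g for 20 min. Serum kept at -20 °C. Calcium read by o-methylphenolphthalein complexone, phosphorus by molybdenum blue, ALP by activity on disodium phenylphosphate substrate.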
# Mus musculus [14] = assay: Effect on liver weight in mouse at 0.011 mmol/kg, ip; type: functional; in short: as §4
# Mus musculus [15] = assay: Effect on dry weight of femurs in mouse at 0.1103 mmol/kg, po; type: functional, Femur; in short: as §3
# Mus musculus [16] = assay: Effect on femur ash weight in recipient mouse at 0.011 mmol/kg, ip; type: functional; in short: as §4
# Mus musculus [17] = assay: Effect on phosphorus level in mouse at 0.110 mmol/kg, po; type: functional; in short: as §3
# Mus musculus [18] = assay: Effect on dry weight of femurs in ovariectomized mouse at 0.1103 mmol/kg, ip once daily for 4 weeks; type: functional, Femur; in short: as §1
# Mus musculus [19] = assay: Effect on spleen weight in mouse at 0.055 mmol/kg, ip; type: functional; in short: as §4
# Mus musculus [20] = assay: Effect on dry weight of femurs in recipient mouse at 0.055 mmol/kg, ip; type: functional, Femur; in short: as §4
# Mus musculus [21] = assay: Increase in body weight in ovariectomized mouse at 0.1103 mmol/kg, ip once daily for 4 weeks; type: functional
# In short: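 Female Kuiming mice (30.7 ± 3.1 g) underwent abdominal OVX; the sham group had abdominorotomy only. From day 5 after surgery, i.p. dosing once daily for 4 weeks at 110.3 × 10-3 mmol/kg in aqueous 0.5% CMC. Body weight was recorded on the day of the last administration.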
# Mus musculus [22] = assay: Effect on serum ALP level in mouse at 0.1103 mmol/kg, ip; type: functional; in short: as §2
# Mus musculus [23] = assay: Effect on lung weight in mouse at 0.055 mmol/kg, ip; type: functional; in short: as §4
# Mus musculus [24] = assay: Effect on liver weight in ovariectomized mouse at 0.110 mmol/kg, ip once daily for 4 weeks; type: functional; in short: as §1
# Mus musculus [25] = assay: Effect on calcium level in ovariectomized mouse at 0.1103 mmol/kg, ip once daily for 4 weeks; type: functional; in short: as §1
# Mus musculus [26] = assay: Effect on uterus weight in mouse at 0.1103 mmol/kg, po; type: functional
# Mus musculus [27] = assay: Effect on serum ALP lavel in ovariectomized mouse at 0.1103 mmol/kg, ip once daily for 4 weeks; type: functional; in short: as §2
# Mus musculus [28] = assay: Effect on mineral level in mouse femur at 0.055 mmol/kg, ip; type: functional; in short: as §4
# Mus musculus [29] = assay: Effect on femur ash weight in ovariectomized mouse at 0.1103 mmol/kg, ip once daily for 4 weeks; type: functional; in short: as §1
# Mus musculus [30] = assay: Effect on serum calcium level in mouse at 0.1103 mmol/kg, po; type: functional; in short: as §7
# Mus musculus [31] = assay: Effect on serum ALP level in mouse at 0.055 mmol/kg, ip; type: functional; in short: as §5
# Mus musculus [32] = assay: Effect on serum phosphorous level in mouse at […] mmol/kg, ip; type: functional; in short: as §2
# Mus musculus [33] = assay: Effect on calcium level in mouse femur at 0.011 mmol/kg, ip; type: functional; in short: as §4
# Mus musculus [34] = assay: Effect on liver weight in mouse at 0.055 mmol/kg, ip; type: functional; in short: as §4
# Mus musculus [35] = assay: Effect on serum calcium level in mouse at 0.055 mmol/kg, ip; type: functional; in short: as §5
# Mus musculus [36] = assay: Effect on serum calcium level in ovariectomized mouse at 0.1103 mmol/kg, ip once daily for 4 weeks; type: functional; in short: as §2
# Mus musculus [37] = assay: Effect on phosphorous level in mouse femur at 0.055 mmol/kg, ip; type: functional; in short: as §4
# Mus musculus [38] = assay: Effect on calcium level in mouse at 0.1103 mmol/kg, po; type: functional; in short: as §3
smiles,measurement,setting,value
C[C@]12CC[C@@H]3c4ccc(OCC(=O)N[C@@H](CCCNC(=N)N)C(=O)NCC(=O)N[C@@H](CC(=O)O)C(=O)N[C@@H](CO)C(=O)O)cc4CC[C@H]3[C@@H]1CCC2O (stereo partly drawn) (X1-RGDS-OH),Ratio,Mus musculus [1],0.582
same,Activity,Mus musculus [2],1.599 mmol/L
same,Activity,Mus musculus [3],138 mg
same,Activity,Mus musculus [4],181 mg
same,Activity,Mus musculus [5],1.599 mmol/L
same,Activity,Mus musculus [6],30.4 mg
same,Activity,Mus musculus [7],52.8 mg
same,Activity,Mus musculus [8],1.642 cm
same,Activity,Mus musculus [9],24.949%
same,Activity,Mus musculus [10],166 mg
same,Activity,Mus musculus [11],48.6 mg
same,Activity,Mus musculus [12],31.6 mg
same,Activity,Mus musculus [13],35.211 U/L
same,Activity,Mus musculus [14],1.42 g
same,Activity,Mus musculus [15],68.6 mg
same,Activity,Mus musculus [16],18.1 mg
same,Activity,Mus musculus [17],24.994%
same,Activity,Mus musculus [18],63.4 mg
same,Activity,Mus musculus [19],136 mg
same,Activity,Mus musculus [20],56.3 mg
same,Activity,Mus musculus [21],35.2 g
same,Activity,Mus musculus [22],31.4 U/L
same,Activity,Mus musculus [23],167 mg
same,Activity,Mus musculus [24],1.377 g
same,Activity,Mus musculus [25],54.885%
same,Activity,Mus musculus [26],43.2 mg
same,Activity,Mus musculus [27],31.429 U/L
same,Ratio,Mus musculus [28],0.479
same,Activity,Mus musculus [29],37 mg
same,Activity,Mus musculus [30],2.03 mmol/L
same,Activity,Mus musculus [31],33.616 U/L
same,Activity,Mus musculus [32],1.599 mmol/L
same,Activity,Mus musculus [33],41.5%
same,Activity,Mus musculus [34],1.397 g
same,Activity,Mus musculus [35],2.047 mmol/L
same,Activity,Mus musculus [36],2.004 mmol/L
same,Activity,Mus musculus [37],24.274%
same,Activity,Mus musculus [38],51.988%
